The target of one data set is Histone deacetylase 1 (Homo sapiens, UniProt Q13547). As to the kind of experiment: Inhibition of HDAC1 (unknown origin) using fluorogenic tetrapeptide RHKK(Ac) substrate by fluorescence assay.
Data set [1] can be described thus: Intrinsic clearance in human hepatocytes assessed per million cells at 5 uM by LCMS/MS analysis. The data set is classed as ADME, cell-based, Hepatocyte. The settings on record: read-out: CLH. In a few lines: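 Incubation in human hepatocytes. […] Values are means of at least three experiments.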
Data set [2] can be described thus: Efflux ratio of permeability from apical to basolateral side to basolateral to apical side of human Caco2 cells. Type of data set: ADME, cell-based. The settings on record: caco-2. In a few lines: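 Caco-2 monolayers; the efflux ratio is flux in the apical-to-basolateral direction over flux in the basolateral-to-apical direction. Means of at least three experiments.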

Data set [3] in a line: Antitumor activity against human HCT116 cells xenografted in athymic nude mouse assessed as tumor volume inhibition at 100 mg/kg, po qd for 5 days a week for 3 weeks. Type of data set: functional. The settings on record: HCT-116. In a few lines: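 Female athymic nude mice, 5–6 weeks old, were inoculated sc in the right flank with 5 × 10⁶ exponentially growing tumor cells per 100 μL. Oral dosing once daily began 3 days after tumor injection, in Solutol HS15 diluted 1/20 in water. Tumor volume inhibition was calculated as TVI% = 100 − [(mean TV treated/mean TV control) × 100].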

For a further data set, the system named is Mus musculus. As to the kind of experiment: Toxicity in human HCT116 cells xenografted athymic nude mouse assessed as body weight loss at 100 mg/kg, po qd for 5 days a week for 3 weeks. The settings on record: in vivo. Type of data set: organism-based, HCT-116. Also on record: dose 100 mg/kg, route oral. In a few lines:
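Nude mice (female, athymic, 5–6 weeks) carried sc right-flank xenografts of 5 × 10⁶ cells per 100 μL. Oral treatment once daily started 3 days after inoculation.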

For data set [4], the target named is T1, Cholecystokinin receptor type A (Homo sapiens) (UniProt P32238).
T1 sequence (whole entry): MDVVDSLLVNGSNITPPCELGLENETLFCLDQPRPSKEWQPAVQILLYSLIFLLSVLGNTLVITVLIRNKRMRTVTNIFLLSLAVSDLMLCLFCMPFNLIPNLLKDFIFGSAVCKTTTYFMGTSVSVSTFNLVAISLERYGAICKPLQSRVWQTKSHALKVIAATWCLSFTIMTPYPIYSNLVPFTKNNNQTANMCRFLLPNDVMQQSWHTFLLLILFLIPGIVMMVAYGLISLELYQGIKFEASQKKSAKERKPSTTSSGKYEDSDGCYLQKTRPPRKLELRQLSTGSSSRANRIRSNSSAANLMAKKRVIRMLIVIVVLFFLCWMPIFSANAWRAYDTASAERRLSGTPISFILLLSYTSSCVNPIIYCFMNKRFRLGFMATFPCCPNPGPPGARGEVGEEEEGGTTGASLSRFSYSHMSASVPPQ
As to the kind of experiment: Inhibition of human CCK1 at 10 uM by radioligand displacement assay. In a few lines: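 Tested at 10⁻⁵ M within a 40-target panel of receptors, ion channels and enzymes. Read-out was percent displacement of a radiolabeled reference ligand.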

Sequence of Histone deacetylase 1 (Q13547 whole entry): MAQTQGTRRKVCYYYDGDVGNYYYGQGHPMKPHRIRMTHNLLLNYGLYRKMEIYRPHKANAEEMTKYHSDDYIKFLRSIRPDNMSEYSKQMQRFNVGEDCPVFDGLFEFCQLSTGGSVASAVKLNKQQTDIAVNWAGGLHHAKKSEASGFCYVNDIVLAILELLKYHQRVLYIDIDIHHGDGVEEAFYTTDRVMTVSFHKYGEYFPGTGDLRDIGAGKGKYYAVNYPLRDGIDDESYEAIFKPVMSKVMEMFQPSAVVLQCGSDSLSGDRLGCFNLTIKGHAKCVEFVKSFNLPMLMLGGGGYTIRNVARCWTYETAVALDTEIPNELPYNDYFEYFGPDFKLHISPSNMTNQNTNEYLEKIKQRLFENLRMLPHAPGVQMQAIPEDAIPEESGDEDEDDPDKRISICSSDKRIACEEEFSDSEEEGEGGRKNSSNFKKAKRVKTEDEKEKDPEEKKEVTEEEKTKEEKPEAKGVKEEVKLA

At Histone deacetylase 1, `O=C1CC[C@@H](C(=O)N[C@H](CCCCCS)C(=O)Nc2ccccc2)N1` displayed a half-inhibitory concentration (IC50) of 0.013 µM. For the same compound, the hepatocyte CLint at 5 µM in data set [1] was determined as 15.4 µL/min/1e6 cells. In addition, the Ratio in data set [2] worked out at 5.2. In addition, in data set [3], the inhibition in vivo at 100 mg/kg came out at 27%. In addition, the Activity in the data set on Mus musculus is listed as 3%. The inhibition in data set [4] turned out to be 45%.
